Data taken from ChEMBL document CHEMBL1145749, “Inhibition of human immunodeficiency virus reverse transcriptase by synadenol triphosphate and its E-isomer” (J Med Chem, 2003).

Assays:
[1] = molecular target: Human immunodeficiency virus type 1 reverse transcriptase (Human immunodeficiency virus 1, UniProt Q72547); assay: Inhibitory activity against HIV-1 Reverse transcriptase wild-type (RT wt)
Method in brief: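 Recombinant HIV-1 RT (wild-type, M184V or M184I) was expressed in E. coli JM109 with 1 mM IPTG for 5 h, then purified on Q and SP columns to >90% purity. Assay used MS2 RNA/22A DNA primer in 50 mM Tris-HCl pH 7.8, 6 mM MgCl2, 150 mM KCl and 0.01% Triton X-100. Synthesis was distributive, with [3H]dATP as the only nucleotide, at 37 °C. Timed aliquots were spotted on DE81 and counted by scintillation. Ki came from the abscissa intercept of the Lineweaver–Burk replot. Ratio was Ki over dATP Km.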

[2] = molecular target: Human immunodeficiency virus type 1 reverse transcriptase (Human immunodeficiency virus 1, UniProt Q72547, M184I); assay: Inhibitory activity against HIV-1 reverse transcriptase (RT M184I)
Method in brief: (§1)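 Recombinant HIV-1 RT M184V or M184I was expressed in E. coli JM109 (1 mM IPTG, 5 h), purified over Q and SP columns to >90%. The template-primer was MS2 RNA/22A DNA in 50 mM Tris-HCl pH 7.8, 6 mM MgCl2, 150 mM KCl, 0.01% Triton X-100, with [3H]dATP as the sole nucleotide (distributive mode). Reactions were enzyme-started at 37 °C and sampled 4–5 times onto DE81 filters. Ki came from the abscissa intercept of the Lineweaver–Burk replot.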

[3] = molecular target: Human immunodeficiency virus type 1 reverse transcriptase (Human immunodeficiency virus 1, UniProt Q72547, M184V); assay: Inhibitory activity against HIV-1 reverse transcriptase (RT M184V); method in brief: as §1

| SMILES | Ki [1] [nM] | Ki [2] [nM] | Ki [3] [nM] |
| --- | --- | --- | --- |
| Nc1ncnc2c1ncn2/C=C1/CC1COP(=O)(O)OP(=O)(O)OP(=O)(O)O (stereo not given) | 320 | – | – |
| Nc1ncnc2c1ncn2[C@H]1CC[C@@H](COP(=O)(O)OP(=O)(O)OP(=O)(O)O)O1 [DDA-TRIPHOSPHATE] | 510 | 1200 | 500 |
| Nc1ncnc2c1ncn2/C=C1\CC1COP(=O)(O)OP(=O)(O)OP(=O)(O)O (stereo not given) | 10000 | – | – |
